Here are results for two molecules from ChEMBL document CHEMBL1143585, “Synthesis of some cryptolepine analogues, assessment of their antimalarial and cytotoxic activities, and consideration of their antimalarial mode of action” (J Med Chem, 2005).

The test system of data set [1] is Mus musculus. The experiment in a line: In vivo antimalarial activity of compound against Plasmodium berghei in mice (Mus musculus) at dose of 10 mg/kg treated for 4 days. The class given is functional.
For data set [2], the species on record is Mus musculus. The experiment in a line: Mean survival time taken as number of days before illness due to Plasmodium berghei in untreated mice (Mus musculus). The class given is functional. An outline of the steps:
(§1)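 Peters' 4-day suppressive test in female BALB/c mice (18-20 g), five per group. Each mouse got 1 × 10^7 P. berghei ANKA-infected erythrocytes iv. Drug was given ip in 0.2 mL daily for 4 consecutive days. Survival time was the number of days before signs of malaria illness, compared with untreated infected controls.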

For data set [3], the system named is Mus musculus. In words: In vivo antimalarial activity of compound against Plasmodium berghei was determined as suppression of parasitaemia in mice (Mus musculus) at 10 mg/kg treated for 4 days. The class given is functional.
In data set [4] the test system is Mus musculus. The experiment in a line: Mean survival time taken as number of days before illness due to Plasmodium berghei when mice (Mus musculus) treated with 10 mg/kg dose for 4 days; g=mice (Mus musculus) survived the test. More on the design: dose 10 mg/kg. The class given is functional, organism-based. An outline of the steps: as §1
Data set [5] has as its target T1, Histidine-rich protein PFHRP-II (Plasmodium falciparum) (UniProt P05227).
T1 sequence (whole entry): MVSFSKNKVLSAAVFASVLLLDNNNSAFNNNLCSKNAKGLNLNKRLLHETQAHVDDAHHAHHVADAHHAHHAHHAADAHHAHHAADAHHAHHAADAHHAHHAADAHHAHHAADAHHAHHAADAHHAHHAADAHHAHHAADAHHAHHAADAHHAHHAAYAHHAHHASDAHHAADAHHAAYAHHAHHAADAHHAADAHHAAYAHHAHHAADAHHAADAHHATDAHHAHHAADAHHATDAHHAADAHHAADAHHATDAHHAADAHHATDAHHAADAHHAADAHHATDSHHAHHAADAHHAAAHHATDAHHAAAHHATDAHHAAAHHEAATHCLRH
The experiment in a line: Antiplasmodial activity as IC50 against Beta-hematin formation. It counts as functional. An outline of the steps: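 β-Hematin inhibition (BHIA) assay: hemin (0.4 µmol/well) in DMSO with compound at 0.25–2 (or 4) molar equivalents to hemin, in triplicate. Final DMSO was 25%. Formation started with 8 M acetate buffer pH 5.0, then 37 °C for 18 h. The centrifuged pellet was dissolved in 0.1 M NaOH and read at 405 nm. BHIA50 is the drug equivalents relative to hemin giving 50% inhibition.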

Data set [6] deals with Mus musculus. In words: In vivo antimalarial activity of compound against Plasmodium berghei was determined as suppression of parasitemia in mice (Mus musculus) at 25 mg/kg treated for 4 days. The class given is functional. An outline of the steps:
(§2)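 Peters 4-day suppressive test in female BALB/c mice (18–20 g), five per group. Mice were infected iv with 1 × 10^7 P. berghei ANKA-infected erythrocytes. Drug was given ip daily for four consecutive days. Blood smears were taken on day 5, and % parasitemia suppression was calculated against untreated infected controls. Survival was recorded as days until signs of malaria illness.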

The test system of data set [7] is Mus musculus. The experiment in a line: Mean survival time taken as number of days before illness due to Plasmodium berghei when mice (Mus musculus) treated with 25 mg/kg dose for 4 days. It counts as functional. An outline of the steps: as §1
In a further data set the test system is MAC15A. The experiment in a line: Ratio of cytotoxic to that of antiplasmodial activity was determined. The class given is functional, Mus musculus.
Data set [8] concerns Mus musculus. In words: In vivo antimalarial activity of compound against Plasmodium berghei in mice (Mus musculus) at dose of 25 mg/kg treated for 4 days. It counts as functional. An outline of the steps:
as §2

Data set [9] concerns Mus musculus. In words: In vivo antimalarial activity of compound against Plasmodium berghei in mice (Mus musculus) at dose of 12.5 mg/kg treated for 4 days. It counts as functional. An outline of the steps: as §2
In data set [10] the test system is Mus musculus. The experiment in a line: In vivo antimalarial activity of compound against Plasmodium berghei was determined as suppression of parasitemia in mice (Mus musculus) at 12.5 mg/kg treated for 4 days. It counts as functional. An outline of the steps:
as §2

The nature of data set [11]: Ionization constant for the compound. It counts as physicochemical.
For data set [12], the system named is Mus musculus. The experiment in a line: In vivo antimalarial activity of compound against Plasmodium berghei in mice (Mus musculus) at dose of 3.125 mg/kg treated for 4 days. It counts as functional. An outline of the steps: as §2
In data set [13] the test system is Mus musculus. In words: In vivo antimalarial activity of compound against Plasmodium berghei was determined as suppression of parasitemia in mice (Mus musculus) at 3.125 mg/kg treated for 4 days. The class given is functional. An outline of the steps:
as §2

Data set [14] concerns Plasmodium falciparum. The experiment in a line: […] accumulation into acidic parasitic food vacuole (pH=5.5) relative to Cryptolepine. It counts as functional. An outline of the steps:
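Calculated from each compound's spectrophotometric pKa via a pH-trapping equation, assuming food-vacuole pH 5.5 and external pH 7.4. The result is expressed relative to cryptolepine's ratio. pKa came from UV spectra (0.05 mg mL-1) in at least seven buffers of pH 5.8–13.0, plus 0.1 M NaOH and 0.1 M HCl. pKa was taken as the midpoint of the λmax absorbance plot. Two experiments per compound.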

Data set [15] concerns Mus musculus. In words: Mean survival time taken as number of days before illness due to Plasmodium berghei when mice (Mus musculus) treated with 6.25 mg/kg dose for 4 days. It counts as functional. An outline of the steps:
as §1

The test system of data set [16] is Plasmodium falciparum. The experiment in a line: […] accumulation into acidic parasitic food vacuole at pH=5.5. The class given is functional.
The subject of data set [17] is Mus musculus. The experiment in a line: Mean survival time taken as number of days before illness due to Plasmodium berghei when mice (Mus musculus) treated with 3.125 mg/kg dose for 4 days. The class given is functional. An outline of the steps: as §1
Data set [18] has as its system Mus musculus. The experiment in a line: In vivo antimalarial activity of compound against Plasmodium berghei in mice (Mus musculus) at dose of 6.25 mg/kg treated for 4 days. The class given is functional. An outline of the steps: as §2
Data set [19] deals with Mus musculus. In words: Mean survival time taken as number of days before illness due to Plasmodium berghei when mice (Mus musculus) treated with 12.5 mg/kg dose for 4 days. It counts as functional. An outline of the steps:
as §1

The subject of data set [20] is Mus musculus. In words: In vivo antimalarial activity of compound against Plasmodium berghei was determined as suppression of parasitemia in mice (Mus musculus) at 6.25 mg/kg treated for 4 days. The class given is functional. An outline of the steps:
as §2

In the data set with Mus musculus [1], `CCN(CC)CCCC(C)Nc1ccnc2cc(Cl)ccc12.O=P(O)(O)O.O=P(O)(O)O` (stereo not drawn) [CHLOROQUINE PHOSPHATE] displayed a Parasitemia of 0%. Also, the Mean survival time in the data set filed under Mus musculus [2] was 8.56 days; in the data set with Mus musculus [4], “Mice survived”. The molecule further had a Suppression of parasitemia in the data set on Mus musculus [3] of 100%. The BHIA50 in data set [5] was found to be 1.44.
Take `C[n+]1c2ccc(Br)cc2cc2[nH]c3ccc(Br)cc3c21.[Cl-]`: the Suppression of parasitemia in the data set on Mus musculus [6] is given as 91.4%; in the data set with Mus musculus [10], 75.4%; with Mus musculus [13], 15.9%; with Mus musculus [20], 46.7%. Further, the Mean survival time with Mus musculus [7] is 15 days; in the data set listed under Mus musculus [2], 10 days; in the data set with Mus musculus [15] it was 11.6 days; in the data set with Mus musculus [17] it was 10 days; with Mus musculus [19], 11.8 days. The Ratio with MAC15A came to 123; with Plasmodium falciparum [14], 0.99. For the same molecule, the Parasitemia with Mus musculus [8] came to 1.24%; in the data set on Mus musculus [9] it was 3.55%; with Mus musculus [12] it was 12.1%; in the data set with Mus musculus [18], 7.67%. Further, in data set [11], the pKa – broadly, the negative logarithm of the acid dissociation constant – was found to be 9.1. Also, in the data set with Plasmodium falciparum [16], the Vascular accumulation ratio is 77.9. Besides, the BHIA50 in data set [5] turned out to be 1.53.
